# Only some compounds are listed: those with a hit (about 2.5% of all), similar ones and a draw of the others.
# SENP6 inh: blocks the human protease SENP6 | actives 1.8% (n = 330,000) | AID 2599 | inhibition, % at 10 µM | Recombinant SENP6 catalytic domain, aminoluciferin luminescence | Q9GZR1;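 active = inhibition above about 50% at the single tested dose, limit read from the data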;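 also: plate controls were DMSO wells with enzyme for no effect and DMSO wells lacking enzyme for full effect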
# SENP7 inh: inhibitors of human SENP7 protease; actives 1.5% (n = 330,000); inhibition, % at 5 µM; recombinant SENP7, Z-RLRGG-aminoluciferin luminescence, 40 min; Q9BQF6;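 active = inhibition above about 50% at the single test dose, limit read from the data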;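 also: plate controls were DMSO with enzyme for no effect and no enzyme buffer wells for full effect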
# Target sequence (Q9BQF6 706-1050 limits assumed): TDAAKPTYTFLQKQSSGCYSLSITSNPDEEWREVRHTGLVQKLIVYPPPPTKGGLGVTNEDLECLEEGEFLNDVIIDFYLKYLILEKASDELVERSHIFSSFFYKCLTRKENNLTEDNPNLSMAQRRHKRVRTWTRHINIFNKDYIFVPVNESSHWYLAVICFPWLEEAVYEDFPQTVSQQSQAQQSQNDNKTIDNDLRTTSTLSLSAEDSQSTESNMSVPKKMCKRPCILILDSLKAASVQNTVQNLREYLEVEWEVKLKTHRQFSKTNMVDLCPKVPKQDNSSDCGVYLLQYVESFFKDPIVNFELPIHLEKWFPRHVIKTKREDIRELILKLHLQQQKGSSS
# SENP1 FRET inh: inhibitors of human SENP1 SUMO protease catalytic domain; Q9P0U3; recombinant SENP1 catalytic domain, CyPet-SUMO1-YPet FRET cleavage; inhibition, % at 10 µM; actives 0.21% (n = 360,000); AID 624204;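 active = inhibition at least 30% at 10 µM, raw YFP signal under a set limit, fluorescence ratio 0.5 to 1.5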;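 also: 0% = enzyme with DMSO and 100% = no enzyme wells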
#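 Material: hSENP1 catalytic domain, recombinant; medium: Tris pH 8 with BME, BSA, NP40 and catalase; compound: single concentration of 10 µM compound, 0.5% DMSO final; technique: FRET read of cyan and yellow fluorescence; timing: 50 min enzyme reaction, room temperature, light-protected; reagent: SFCypet-SUMO1-SFYpet substrate at 25 nM; control set: no-enzyme low, enzyme-DMSO high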
# SENP8 block-1: SENP8 (human) protease inhibition. recombinant SENP8, Nedd8 substrate fluorescence. AID 602440. Q96LD8. inhibition, % at 20 µM. actives 0.64% (n = 360,000); in the data active = inhibition mostly above about 40%, no sharp cut-off; inactive = mostly below about 27%
# SENP8 block-2: SENP8 protease inhibition | Q96LD8 | purified SENP8, Z-RLRGG-aminoluciferin cleavage, luminescence | inhibition, % at 10 µM | actives 1.2% (n = 330,000); in the data active = inhibition above about 50%
# SENP8 confirm: confirmation of human SENP8 protease inhibitors | Recombinant SENP8, Z-RLRGG-aminoluciferin luminescence, 60 min | inhibition, % at 12.5 µM | shares compounds with SENP7 inh | actives 40% (n = 6,200);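 active = mean inhibition across replicates above about 50%, limit read from the data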
# SENP6 conf: confirmation of human SENP6 protease inhibitors. inhibition, % at 12.5 µM. actives 58% (n = 6,200). recombinant SENP6, Z-RLRGG-aminoluciferin luminescence. AID 488915. shares compounds with SENP7 inh
# SENP7 confirm: human SENP7 inhibition, confirmed | actives 69% (n = 6,200) | recombinant SENP7, Z-RLRGG-aminoluciferin luminescence, 40 min | inhibition, % at 12.5 µM | shares compounds with SENP7 inh
# Casp3 SENP sel: inhibits human caspase-3 in SENP selectivity test; shares compounds with SENP7 inh; purified caspase-3, Z-DEVD-aminoluciferin luminescence, 60 min; inhibition, % at 12.5 µM; actives 60% (n = 6,200);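 active = mean inhibition above about 50%, limit read from the data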;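 also: plate controls were enzyme with DMSO for no effect and wells without caspase-3 for full effect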
# Target sequence (P42574 28-227 limits assumed): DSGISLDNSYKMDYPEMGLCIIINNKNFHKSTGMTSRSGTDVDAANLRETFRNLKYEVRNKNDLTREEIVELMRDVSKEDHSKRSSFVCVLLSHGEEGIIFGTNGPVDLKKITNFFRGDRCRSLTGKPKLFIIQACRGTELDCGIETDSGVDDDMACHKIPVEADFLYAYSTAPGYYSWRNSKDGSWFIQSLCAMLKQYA
# Luc interf: counter-screen for SENP inhibitors: luminescence interference; actives 39% (n = 6,200); shares compounds with SENP7 inh; Pre-incubated SENP8/Z-RLRGG-aminoluciferin, luciferase luminescence interference; inhibition, % at 12.5 µM;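 active = mean inhibition above about 50% when retested at one dose, limit read from the data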;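 also: plate controls were DMSO wells with completed reaction for no effect and substrate without enzyme for full effect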
# * = called active by the depositor; . = no result shown.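 The calls were made as follows, unless noted: active = mean inhibition above about 50% in the one-dose retest (limit read from the data); inactive = the rest.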
SMILES,SENP6 inh,SENP7 inh,SENP1 FRET inh,SENP8 block-1,SENP8 block-2,SENP8 confirm,SENP6 conf,SENP7 confirm,Casp3 SENP sel,Luc interf
COc1ccc2cc(C(=O)N3CCc4ccccc43)[nH]c2c1,86*,93*,-28,-24,53*,22,34,23,22,0
CC1C(=O)NN=C1C(=O)N/N=C\c1ccc(O)cc1O (centres undefined),71*,75*,-26,8,61*,68*,65*,87*,89*,24
Cc1c([N+](=O)[O-])c(C(=O)Nc2ccc3c(c2)OCCO3)nn1C,75*,73*,1,12,42,68*,66*,87*,89*,72*
FC(F)Oc1ccc(NC(=S)N2CCc3ccccc32)cc1,50*,11,1,6,23,2,-7,23,8,9
COc1ccc(NC(=O)Nc2ccc(F)cc2F)c(C)c1,-3,4,1,18,1,.,.,.,.,.
COc1ccc(C(=O)O/N=C(/c2cccs2)C(C)(C)C)cc1,-55,1,5,20,3,.,.,.,.,.
C(=C\c1ccccc1)/C=N/N1CCN(c2ccccn2)CC1,74*,56*,1,18,40,39,52*,32,62*,29
O=C(Nc1ccc(Cl)cc1)Nc1ccccc1Sc1ncc([N+](=O)[O-])s1,99*,95*,-8,24,96*,100*,101*,104*,100*,39
CCCS(=O)(=O)c1nc(S(=O)(=O)c2ccc(C)cc2)c(NCCN2CCOCC2)s1,104*,6,-9,25,5,9,2,-6,0,-3
Nc1ccc(C(=O)N/N=C\c2ccc(OC(=O)c3ccccc3Cl)cc2)cc1,-16,-1,-1,-46,-4,.,.,.,.,.
COC(=O)c1ccn(CC(=O)NC2CCCCC2)n1,-17,-13,1,5,-3,.,.,.,.,.
N/C(=N\OC(=O)c1ccccc1Cl)c1ccc(Cl)cc1,85*,84*,2,20,69*,71*,70*,93*,62*,79*
C/C(=N/NC(=O)c1cccs1)c1c(C)[nH]n(-c2nc3ccccc3s2)c1=O,97*,99*,-26,-372,93*,90*,81*,94*,98*,66*
Cc1ccc(C(=O)Nc2cccc3cccnc23)cc1Br,4,55*,-2,4,-5,-2,2,9,23,12
COc1ccc(N2C(=S)N(C(=O)c3ccccc3)C(=Nc3ccccc3)C2=Nc2ccccc2)cc1,83*,92*,2,15,73*,67*,82*,96*,93*,60*
Cc1cccc(Nc2nc(-c3ccc(F)cc3)cs2)n1,96*,85*,0,11,84*,11,81*,97*,56*,12
CC(c1nnc(SCC(=O)Nc2cccnc2Cl)n1Cc1ccccc1)N(C)C (centres undefined),-5,-7,0,13,-11,.,.,.,.,.
COC(=O)c1cccc(N2CCCC2=O)c1,-14,0,0,4,-5,.,.,.,.,.
CN(C)S(=O)(=O)c1cc(NC(=O)CNCc2ccc(F)cc2)ccc1Cl,-10,-1,3,8,1,.,.,.,.,.
O=C(/C=C/c1cccc(F)c1)OCC(=O)N1CCCc2ccccc21,8,-6,-2,6,-9,.,.,.,.,.
O=C(Nc1ccc(Br)cc1F)c1ccc2c(c1)OCCO2,90*,86*,1,3,80*,-3,86*,98*,84*,19
O=[N+]([O-])c1ccc2nc(-c3ccccc3)n(OCc3ccc(Cl)cc3)c2c1,86*,84*,4,15,66*,11,11,11,11,0
COc1ccc(C(=O)N/N=C(\C)c2ccccn2)cc1OC,6,-10,2,3,-10,.,.,.,.,.
O=C(Nc1ccc2c(c1)OCO2)c1ccc(Br)o1,65*,7,3,10,58*,10,65*,90*,82*,67*
CC(C)NC(=NCc1ccc(Cl)cc1Cl)Nc1ccccc1,-19,8,2,2,-7,.,.,.,.,.
SMILES,SENP6 inh,SENP7 inh,SENP1 FRET inh,SENP8 block-1,SENP8 block-2,SENP8 confirm,SENP6 conf,SENP7 confirm,Casp3 SENP sel,Luc interf
CC1(C(=O)NS(=O)(=O)c2ccccc2C(F)(F)F)CCN1C(=O)C1CCCCC1 (centres undefined),.,.,2,21,.,.,.,.,.,.
CCCc1ccc(OC(=O)c2ccc(O)cc2Cl)cc1,61*,46,2,11,66*,58*,73*,90*,23,31
Cc1sc2nc(-c3cccs3)oc(=O)c2c1C,15,51*,-26,-35,35,39,36,60*,32,50
Cc1nc2cc(NC(=O)c3ccc(Br)s3)ccc2s1,70*,70*,1,13,46,22,51*,91*,48,0
Cc1cnc(C(=O)Nc2ccc3c(c2)CCC3)cn1,39,36,-2,9,12,.,.,.,.,.
Nc1ccccc1-c1nnc(-c2ccc(-c3ccccc3)cc2)o1,14,96*,-40,-272,77*,8,10,16,51*,-4
Brc1c(-c2ccccc2)nc2n1Cc1ccccc1-2,75*,47,0,18,51*,6,65*,72*,42,16
Cc1ccc(CONC(=O)c2cccc(C)c2)cc1,65*,48,3,9,34,46,43,78*,77*,56*
COc1cccc(-c2nc3ccccc3s2)c1O,77*,86*,-77,-395,54*,39,58*,96*,74*,5
Cc1ccc2c(c1)-c1nc3ccccc3cc1C2=NC1CCCCC1,.,.,0,9,.,.,.,.,.,.
O=C(NCc1cc(Cl)cc(Cl)c1)c1csc([C@@H]2C[C@H](O)[C@@H](CO)O2)n1,.,.,-2,9,.,.,.,.,.,.
Cc1ccc(CNC(=O)C2CCCN2C(=O)Nc2ccc(F)cc2)cc1 (centres undefined),-4,-2,0,1,6,.,.,.,.,.
Cc1c(C(=O)N2CCN(S(=O)(=O)c3ccccc3)CC2)oc2ccc(Br)cc12,-4,6,1,-1,-1,.,.,.,.,.

# Screens as filed in PubChem BioAssay.
